This is a sample that favours compounds with a hit; in the whole collection about 1.2% have one here.
core dimer inh: inhibitors of HCV core protein dimerization, primary screen, biochemical, TR-FRET, high-throughput. AID 1899, 2009. inhibition, % at 5 µM. 300,000 tested, 0.33% active. TR-FRET GST/Flag-core106 dimerization, 1536-well;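 active = inhibition above the mean of all tested compounds plus 3 SD, set per screening campaign, cut at about 45% in these data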
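assay system = GST-tagged and Flag-tagged HCV core protein residues 1-106 | controls = unlabelled core106 and no-GST-core106 wells | incubation = compound-protein-antibody incubation 4 h at 22.5 °C | probe or stimulus = Eu donor and XL665 acceptor anti-tag antibodies | read-out = % inhibition based on acceptor/donor emission ratio | signal = TR-FRET 671 and 617 nm emission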
NPR1 activator: GC-A stimulated cGMP production enhancers – HEK293 GC-A cells, cGMP TR-FRET, EC30 ANP, primary screen | Atrial natriuretic peptide receptor 1 (Homo sapiens), P16066 | 0% at EC30 ANP, 100% saturating ANP | activation, % at 10 µM | 370,000 tested, 0.14% active | AID 1671463, 2021; in the data active = activation above about 40%
CTSL1 counter: Fasciola hepatica cathepsin L1 inhibitors, primary screen, counter-screen for PFM18AAP inhibitor project, biochemical, QFRET, fluorogenic peptide substrate | recombinant F. hepatica cathepsin L1, Z-Leu-Arg-MCA fluorescence | inhibition, % at 5.96 µM | 300,000 tested, 0.49% active | AID 1906, 2009;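 active = inhibition above the mean of all tested compounds plus 3 SD, set per screening campaign, cut at about 17% in these data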;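 also: 0% = plate median of test compound wells and 100% = 1 µM Z-Phe-Ala-diazomethylketone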
GC-B act: human GC-B receptor activators, primary screen, HEK293 GC-B cells, cGMP TR-FRET, EC30 CNP | Atrial natriuretic peptide receptor 2 (Homo sapiens), P20594 | 0% at EC30 CNP, 100% saturating CNP | activation, % at 10 µM | 370,000 tested, 0.11% active | AID 1920062, 2024;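 active = activation at 10 µM reaching about 35% in either raw or pattern-adjusted values, limit read from the data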
ARFGAP1 inhibitor: inhibitors of rat ARFGAP1 GAP activity, primary screen, biochemical, fluorescence polarization, GDP tracer; ADP-ribosylation factor GTPase-activating protein 1 (Rattus norvegicus), Q62848; Arfgap1-stimulated ARF1 GTP hydrolysis, GDP FP detection; inhibition, % at 16.5 µM; 360,000 tested, 0.26% active;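 active = inhibition above a per-plate limit, mean inhibition of low control wells plus 3 SD, cut at about 25% in these data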;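 also: 0% = DMSO wells with enzyme and 100% = wells lacking Arfgap1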
Target sequence (Q62848 1-136 limits assumed): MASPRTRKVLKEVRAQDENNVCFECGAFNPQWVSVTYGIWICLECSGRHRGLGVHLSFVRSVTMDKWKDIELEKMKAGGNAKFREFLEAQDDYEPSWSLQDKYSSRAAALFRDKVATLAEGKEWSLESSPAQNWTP
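Material – truncated rat Arfgap1 GAP domain · Buffer or medium – HEPES-based buffer, pH 7.5 · Reagent – human ARF1(Δ1-17)-GTP substrate · Dosing – 16.5 µM single point, 1.26% DMSO · Schedule – GTP hydrolysis reaction 2 h at 25 °C · Technique – GDP detection by fluorescence polarization · Benchmarks – No-Arfgap1 wells (100%) versus DMSO full-reaction wells (0%) · Repeats – single replicate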
ASAP1 inh: inhibitors of human ASAP1 ArfGAP activity, primary screen, biochemical, fluorescence polarization. ASAP1-stimulated ARF1 GTP hydrolysis, GDP FP detection. inhibition, % at 16.5 µM. 360,000 tested, 0.19% active. AID 624377, 2012; in the data active = inhibition above about 25%;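 also: 0% = vehicle with enzyme and substrate and 100% = no enzyme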
Target sequence (Q9ULH1 325-724 limits assumed): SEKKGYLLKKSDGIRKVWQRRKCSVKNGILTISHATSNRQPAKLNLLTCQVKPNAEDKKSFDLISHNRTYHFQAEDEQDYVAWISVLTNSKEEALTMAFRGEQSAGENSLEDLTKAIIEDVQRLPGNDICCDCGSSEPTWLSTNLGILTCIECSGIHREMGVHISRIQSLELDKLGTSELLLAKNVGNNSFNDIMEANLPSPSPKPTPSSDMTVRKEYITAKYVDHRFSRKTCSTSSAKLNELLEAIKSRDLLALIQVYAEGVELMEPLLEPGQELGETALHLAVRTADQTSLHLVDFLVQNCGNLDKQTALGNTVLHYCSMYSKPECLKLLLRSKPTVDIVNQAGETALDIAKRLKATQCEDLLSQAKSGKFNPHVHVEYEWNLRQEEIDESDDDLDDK
* marks the source's active call; other numbers are inactive results; · = no result shown.

SMILES | core dimer inh | NPR1 activator | CTSL1 counter | GC-B act | ARFGAP1 inhibitor | ASAP1 inh
CCOc1cc(C(c2c(C)[nH][nH]c2=O)c2c(C)[nH][nH]c2=O)ccc1OCc1ccc([N+](=O)[O-])cc1 | 8 | 4 | 1 | 13 | 11 | 15
CC1CCCN(CCCNC(=O)c2ccc3c(c2)N(Cc2ccccc2F)C(=O)c2ccccc2S3(=O)=O)C1 (stereo not given) | -14 | -2 | -4 | -1 | -2 | -2
O=C(CC12CC3CC(CC(C3)C1)C2)NCc1ccncc1 | -6 | 3 | 17* | 3 | -3 | -3
Cc1ccc(C(=O)N/C(=C/c2ccco2)C(=O)NCC2CCCO2)cc1 (stereo not given) | 4 | 1 | 9 | 4 | -2 | -1
CC(=O)Nc1cccc(-c2cc(NC(C)=O)c3ncc(-c4cccc(C(C)=O)c4)n3c2)c1 | · | 4 | · | 12 | 8 | 6
O=C1C(Cl)=C(Nc2ccccc2)C(=O)c2ccccc21 | -17 | 6 | 6 | -2 | 2 | 1
CCOC(=O)C(C(=O)OCC)N(C#N)c1nc(SC)nc(N(C)C)n1 | 21 | -2 | 86* | 2 | -2 | -13
O=C(CSc1nnc(-c2ccncc2)n1Cc1ccco1)c1ccc(Cl)cc1 | 14 | 3 | -1 | 3 | 0 | 17
O=C(NC1CCCCC1)C(c1ccncc1)N(Cc1ccc(F)cc1)C(=O)c1ccccn1 (stereo not given) | 0 | -5 | -1 | -4 | -12 | -5
O=C(Nc1cccc(NC(=O)c2cccc(F)c2)n1)c1cccc(F)c1 | 8 | 3 | 0 | 3 | -1 | 1
Oc1c(C=Nc2cccc3cccnc23)sc2ccccc12 | -17 | 1 | -6 | 3 | 2 | -1
CC1=C(C#N)C(=O)N(C2CCS(=O)(=O)C2)C(=O)/C1=C\c1ccco1 (stereo not given) | 78* | · | 5 | · | · | ·
COc1ccc(N2C(=O)C(Cl)=C(Nc3ccccc3O)C2=O)cc1 | -6 | 9 | 50* | -9 | -7 | -23
COc1ccc(-c2nnn(CC(=O)NCc3ccc4c(c3)OCO4)n2)cc1OC | 5 | 3 | -1 | -6 | 6 | 11
CCC(=O)N(CCC(c1ccccc1)c1ccco1)Cc1cccs1 (stereo not given) | 1 | -12 | 38* | -7 | -3 | -7
CCCCN(CC)CCNC(=O)Cn1cnc2sc(C)c(S(=O)(=O)N3CCOCC3)c2c1=O | 1 | -3 | -1 | 8 | 19 | 2
O=C(CNC(=O)c1cccc(F)c1)OCc1cc(=O)n2cc(Br)ccc2n1 | 0 | 6 | 17* | 1 | -7 | -8
c1ccc2c(c1)CCCC2C1=NCCN1 (stereo not given) | 3 | 1 | 5 | 3 | -3 | 8
O=C(CNC(=O)c1ccccc1)OCc1nnc(-c2ccccc2)o1 | 6 | 1 | -2 | -6 | 10 | 3
O=C(O)CCn1cc(/C=C2\NC(=S)N(c3ccccc3)C2=O)c(-c2ccc(Br)cc2)n1 | -6 | -3 | 19* | -4 | -5 | 1
CCN(CC)CCCNC1=C(Cl)C(=O)c2ccccc2C1=O | -9 | -5 | 17* | 0 | 12 | 13
Cc1sc2ncnc(N3CCN(Cc4ccccc4)CC3)c2c1-c1ccccc1 | 1 | -8 | 1 | -2 | 1 | 6
O=C1CSC(c2ccc(Cl)cc2Cl)N1c1ccccn1 (stereo not given) | 0 | -1 | 5 | -9 | -10 | -11
CN(C(=O)CSc1nc2scc(-c3ccccc3)c2c(=O)[nH]1)c1ccccc1 | · | 1 | · | -2 | -8 | 5
Cc1ccc(S(=O)(=O)N2Cc3ccccc3CC2C(=O)Nc2ccc3c(c2)OCO3)cc1 (stereo not given) | 54* | 2 | -1 | 3 | -6 | 8
SMILES | core dimer inh | NPR1 activator | CTSL1 counter | GC-B act | ARFGAP1 inhibitor | ASAP1 inh
CCn1cc(Br)c(C(=O)Nc2ccc(Cl)cc2Cl)n1 | -4 | 7 | 0 | -4 | 6 | 12
O=C1C(Cl)=C(N2CCCCCC2)C(=O)N1c1ccc(Br)cc1 | 12 | -1 | 7 | 1 | -8 | -8
COc1ccc(-c2ccc3c(=O)cc(-c4ccsc4)oc3c2)cn1 | · | 13 | · | 12 | 36* | 26*
COC(=O)CSc1cc([N+](=O)[O-])ccc1NC(=O)OC | -2 | 5 | 19* | -1 | 3 | 8
CN(C(=O)COC(=O)COc1ccccc1Cc1ccccc1)c1ccccc1 | -1 | 0 | 18* | 7 | 0 | 6
Cc1ccc(/C=C/C2=Cc3c(sc(NC(=O)CSc4n[nH]c(N)n4)c3C#N)C(C)(C)C2)o1 | 89* | · | 12 | · | · | ·
COc1ccc(-n2cccc2/C=C2\C(=N)N3N=C(c4ccco4)SC3=NC2=O)cc1 | 48* | -14 | 1 | -9 | -23 | 6
Cc1cc(C)nc(Nc2ccc(N3CCCC3)cc2)n1 | -20 | -5 | 17* | -1 | 17 | 4
O=C(/C=C/c1ccc(Br)o1)OCc1nc2ccsc2c(=O)[nH]1 | 75* | · | 3 | · | · | ·
COc1ccccc1/C=N/NC(=O)c1ccc(NC(=O)c2cccc([N+](=O)[O-])c2)cc1 | 9 | · | -2 | · | · | ·
CCCCn1c(SCC(=O)Nc2cc(C)on2)nc2ccccc2c1=O | 73* | 36 | -1 | 11 | 5 | 1
COc1ccc(C2=NS(=O)(=O)N(C)C(C(=O)Nc3ccc(OC)c(OC)c3)=C2)cc1 | 6 | 3 | 3 | 0 | 20 | 14
Cc1nnc(SCC(=O)NC(=O)NCc2ccco2)n1Cc1ccccc1 | 62* | 1 | -2 | 1 | 6 | 5
O=C(Nc1ccccc1C(=O)NCCCN1CCOCC1)c1cccc([N+](=O)[O-])c1 | -26 | -4 | 18* | -7 | 5 | -4
O=C(c1cccc(Cl)c1)N1CCN(C2CCCCC2)CC1 | -2 | 2 | 25* | -1 | -11 | -4
O=C(NCc1ccccc1)c1ccc2nc(-c3ccco3)c(-c3ccco3)nc2c1 | 73* | -15 | 6 | -6 | -4 | 6
COc1ccc(Cl)cc1NC(=O)c1nnn(CC(=O)Nc2ccc(OC)c(OC)c2)c1N | 26 | 3 | 0 | -5 | 0 | -7
O=C(CSc1nnnn1-c1ccccc1)NC(=O)NCc1ccco1 | 60* | 3 | 1 | -3 | 4 | 4
CCOC(=O)C1=C(CSc2nc(C)cc(C)c2C#N)OC(N)=C(C#N)C1c1cccs1 (stereo not given) | 0 | · | 22* | · | · | ·
CC(C)(C)C(=O)COC(=O)CNC(=O)c1ccc(Oc2ccccc2)cc1 | 2 | 42* | 15 | -1 | -2 | 4

Assay outcomes deposited in PubChem by several laboratories.
